Measured values as given in ChEMBL document CHEMBL4342467, “Discovery of a Novel Dual-Target Inhibitor of ERK1 and ERK5 That Induces Regulated Cell Death to Overcome Compensatory Mechanism in Specific Tumor Types” (J Med Chem, 2020).
pIC50: −log10 of the molar value. Activity calls are given as the source filed them. No cut-off for these calls is given here.

Legend:
[1] = molecular target: Mitogen-activated protein kinase 7 (Homo sapiens) (UniProt Q13164); assay: Inhibition of ERK5 (unknown origin) at 1 uM by Z'-Lyte assay relative to control
Sequence of Mitogen-activated protein kinase 7 (Homo sapiens) (Q13164 2-816 limits assumed): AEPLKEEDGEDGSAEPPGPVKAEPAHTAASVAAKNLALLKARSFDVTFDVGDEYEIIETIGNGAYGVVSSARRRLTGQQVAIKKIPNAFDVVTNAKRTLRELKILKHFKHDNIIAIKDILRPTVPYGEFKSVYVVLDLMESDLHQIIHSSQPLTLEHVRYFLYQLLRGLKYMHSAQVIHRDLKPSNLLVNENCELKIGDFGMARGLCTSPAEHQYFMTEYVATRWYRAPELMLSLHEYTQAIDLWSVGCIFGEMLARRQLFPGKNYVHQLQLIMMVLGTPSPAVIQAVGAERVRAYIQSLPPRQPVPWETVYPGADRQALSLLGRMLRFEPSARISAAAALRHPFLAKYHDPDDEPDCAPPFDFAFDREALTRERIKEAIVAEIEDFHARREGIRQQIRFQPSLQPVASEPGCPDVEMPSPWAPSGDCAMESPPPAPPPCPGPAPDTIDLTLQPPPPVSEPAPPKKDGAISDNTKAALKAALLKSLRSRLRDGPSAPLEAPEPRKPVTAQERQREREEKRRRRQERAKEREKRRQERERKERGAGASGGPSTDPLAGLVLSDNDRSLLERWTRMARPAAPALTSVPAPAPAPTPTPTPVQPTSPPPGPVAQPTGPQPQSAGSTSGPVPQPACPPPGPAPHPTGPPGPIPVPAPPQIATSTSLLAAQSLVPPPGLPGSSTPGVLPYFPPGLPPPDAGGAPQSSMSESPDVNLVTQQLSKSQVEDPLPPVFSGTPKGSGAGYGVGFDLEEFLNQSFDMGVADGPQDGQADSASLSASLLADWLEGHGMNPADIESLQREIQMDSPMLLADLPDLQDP

HL-60 [2] = assay: Antiproliferative activity against human HL60 cells assessed as reduction in cell viability measured after 24 hrs; format: functional, cell-based; details: HL-60, 24 h
[3] = molecular target: Mitogen-activated protein kinase 7 (Homo sapiens) (UniProt Q13164); assay: Inhibition of ERK5 in human MKN74 cells harboring siRNA assessed as reduction in ERK5 phosphorylation at 0.5 uM by immunofluorescence assay; format: cell-based
Outline: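 ERK1/2-specific or negative-control siRNA was transfected into MKN-74 cells for the indicated times, followed by compound at 0.5 μM. p-ERK1/2 and p-ERK5 puncta were detected by immunocytochemistry.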

[4] = molecular target: Mitogen-activated protein kinase; ERK1/ERK2 (Homo sapiens) (UniProt P27361+P28482); assay: Inhibition of ERK1/2 phosphorylation in human MKN74 cells harboring ERK1/2 siRNA at 0.5 uM by immunofluorescence assay; format: cell-based
Sequence of Mitogen-activated protein kinase; ERK1/ERK2 (Homo sapiens) (P27361 whole entry, looked up): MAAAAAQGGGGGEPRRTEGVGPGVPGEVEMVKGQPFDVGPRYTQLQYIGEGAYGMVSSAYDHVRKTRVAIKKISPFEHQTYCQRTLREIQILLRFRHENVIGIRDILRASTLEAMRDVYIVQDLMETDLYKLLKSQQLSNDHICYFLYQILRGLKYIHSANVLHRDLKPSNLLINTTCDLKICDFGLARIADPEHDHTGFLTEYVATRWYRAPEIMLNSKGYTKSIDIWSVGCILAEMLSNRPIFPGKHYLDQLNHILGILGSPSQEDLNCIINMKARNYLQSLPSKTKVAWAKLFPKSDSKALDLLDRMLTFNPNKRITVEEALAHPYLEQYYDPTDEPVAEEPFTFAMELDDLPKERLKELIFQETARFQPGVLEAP
Sequence of Mitogen-activated protein kinase; ERK1/ERK2 (Homo sapiens) (P28482 whole entry, looked up): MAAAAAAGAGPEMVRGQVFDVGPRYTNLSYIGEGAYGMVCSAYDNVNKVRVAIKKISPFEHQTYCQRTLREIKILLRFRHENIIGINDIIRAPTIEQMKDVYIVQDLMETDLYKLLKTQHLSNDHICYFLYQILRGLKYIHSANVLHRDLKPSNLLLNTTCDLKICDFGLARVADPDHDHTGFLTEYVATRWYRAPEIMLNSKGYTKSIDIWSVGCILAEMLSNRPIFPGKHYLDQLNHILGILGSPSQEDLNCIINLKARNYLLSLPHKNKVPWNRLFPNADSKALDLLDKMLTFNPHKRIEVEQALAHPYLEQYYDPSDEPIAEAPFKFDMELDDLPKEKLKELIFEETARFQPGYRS
Outline: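 MKN-74 cells transfected with ERK1/2-specific or negative-control siRNA for the indicated times, then given 0.5 μM. p-ERK1/2 and p-ERK5 puncta detected by immunocytochemistry.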

[5] = molecular target: Mitogen-activated protein kinase 7 (Homo sapiens) (UniProt Q13164); assay: Inhibition of ERK5 in human MKN74 cells assessed as reduction in ERK5 phosphorylation at T218/Y220 residue at 0.5 uM measured up to 24 hrs by Western blot analysis; format: cell-based
[6] = molecular target: MAPK3/MAPK7 (Homo sapiens) (UniProt P27361+Q13164); assay: Inhibition of ERK1/5 in human MKN74 cells assessed as reduction in c-MYC phosphorylation at S62 residue at 0.5 uM measured up to 24 hrs by Western blot analysis; format: cell-based
Sequence of MAPK3/MAPK7 (Homo sapiens) (P27361 whole entry, looked up): as the sequence (P27361 whole entry, looked up) above
Sequence of MAPK3/MAPK7 (Homo sapiens) (Q13164 whole entry, looked up): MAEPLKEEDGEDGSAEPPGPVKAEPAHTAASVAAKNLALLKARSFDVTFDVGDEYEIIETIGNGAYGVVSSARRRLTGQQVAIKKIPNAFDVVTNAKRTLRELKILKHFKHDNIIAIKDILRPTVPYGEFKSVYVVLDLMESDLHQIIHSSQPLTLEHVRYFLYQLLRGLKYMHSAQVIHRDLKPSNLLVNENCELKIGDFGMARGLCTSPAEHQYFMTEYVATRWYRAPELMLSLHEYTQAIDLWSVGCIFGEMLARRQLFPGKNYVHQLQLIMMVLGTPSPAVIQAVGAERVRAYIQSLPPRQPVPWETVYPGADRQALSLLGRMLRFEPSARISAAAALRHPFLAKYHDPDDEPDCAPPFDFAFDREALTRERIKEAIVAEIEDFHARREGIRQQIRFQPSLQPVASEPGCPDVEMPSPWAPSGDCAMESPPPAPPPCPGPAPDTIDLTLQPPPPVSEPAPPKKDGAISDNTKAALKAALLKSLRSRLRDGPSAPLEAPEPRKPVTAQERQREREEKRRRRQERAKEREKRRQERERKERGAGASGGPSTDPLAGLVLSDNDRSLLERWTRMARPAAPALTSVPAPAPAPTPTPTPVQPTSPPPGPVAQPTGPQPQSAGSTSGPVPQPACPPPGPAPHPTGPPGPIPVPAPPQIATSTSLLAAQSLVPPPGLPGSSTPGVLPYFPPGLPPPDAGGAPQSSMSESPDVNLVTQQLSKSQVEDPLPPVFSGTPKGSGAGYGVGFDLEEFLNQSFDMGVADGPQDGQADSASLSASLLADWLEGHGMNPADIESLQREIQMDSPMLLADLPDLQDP

[7] = Effect on Ras/Raf/MEK/ERK signaling in human MKN74 cells assessed as change in Ras expression at 0.5 uM measured up to 24 hrs by Western blot analysis; format: cell-based
Outline: (§1)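 MKN-74 cells exposed to 0.5 μM for 0, 6, 12 and 24 h. Ras, Raf, p-MEK1/2, MEK1/2, p-JNK, JNK, p-p38 and p38 immunoblotted, with GAPDH as loading control.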

[8] = Effect on Ras/Raf/MEK/ERK signaling in human MKN74 cells assessed as change in Raf expression at 0.5 uM measured up to 24 hrs by Western blot analysis; format: cell-based; outline: as §1
[9] = Effect on Ras/Raf/MEK/ERK signaling in human MKN74 cells assessed as change in MEK1/2 expression at 0.5 uM measured up to 24 hrs by Western blot analysis; format: cell-based; outline: as §1
MKN-74 [10] = assay: Induction of autophagy in human MKN74 cells transfected with GFP-mRFP-LC3 assessed as increase in LC3 puncta formation at 0.5 uM measured after 24 hrs by fluorescence microscopic analysis; format: functional, cell-based
Outline: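 MKN-74 cells transfected with GFP-mRFP-LC3 plasmid, treated 24 h at 0.5 μM. GFP-LC3 puncta imaged by fluorescence microscopy.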

MKN-74 [11] = assay: Induction of autophagy in human MKN74 cells assessed as increase in LC3-2 expression at 0.5 uM measured up to 24 hrs by Western blot analysis; format: functional, cell-based
Outline: (§2)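 MKN-74 cells treated with 0.5 μM; LC3 (LC3-II) and p62 levels analyzed by immunoblotting.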

MKN-74 [12] = assay: Induction of autophagy in human MKN74 cells assessed as increase in p62 degradation at 0.5 uM measured up to 24 hrs by Western blot analysis; format: functional, cell-based; outline: as §2
MKN-74 [13] = assay: Induction of autophagy in human MKN74 cells assessed as increase in p62 degradation at 0.5 uM measured after 24 hrs in presence of autophagy inhibitor 3-methyladenine by Western blot analysis; format: functional, cell-based
Outline: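 MKN-74 cells given 0.5 μM for 24 h with or without 3-MA; LC3 and p62 immunoblotted.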

HL-60 [14] = assay: Induction of autophagy in human HL60 cells; format: functional, cell-based
HL-60 [15] = assay: Antitumor activity against human HL60 cells xenografted in BALB/c mouse assessed as reduction in tumor volume at 50 mg/kg, po administered once daily for 16 days measured every 3 days during compound dosing; format: functional, organism-based
Outline: (§3)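 Female nude mice bearing subcutaneous HL-60, MKN-74 or HeLa xenografts, 8 per group. Dosing was vehicle control or 50 mg/kg p.o. once daily for 16 days. Tumor volume followed over time, mean ± SEM.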

HeLa = assay: Antitumor activity against human HeLa cells xenografted in BALB/c mouse assessed as reduction in tumor volume at 50 mg/kg, po administered once daily for 16 days measured every 3 days during compound dosing; format: functional, organism-based; outline: as §3
HL-60 [16] = assay: Antitumor activity against human HL60 cells xenografted in BALB/c mouse assessed as reduction in tumor weight at 50 mg/kg, po administered once daily for 16 days measured post-last dose; format: functional, organism-based
Outline: (§4)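 Female nude mice bearing subcutaneous xenografts (8 per group) received vehicle or 50 mg/kg p.o. once daily for 16 days. Excised tumors weighed and compared with control group.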

MKN-74 [17] = assay: Antitumor activity against human MKN74 cells xenografted in BALB/c mouse assessed as reduction in tumor weight at 50 mg/kg, po administered once daily for 16 days measured post-last dose; format: functional, organism-based; outline: as §4
Mus musculus [18] = assay: In vivo inhibition of ERK5 in BALB/c mouse xenografted with human MKN74 cells assessed as reduction in phosphorylated ERK5 expression at 50 mg/kg, po administered once daily for 16 days measured post-last dose by immunohistochemical analysis; format: functional, organism-based
Outline: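 Tumors excised from control and 50 mg/kg p.o.-treated xenograft mice were immunostained for Ki-67, p-ERK1/2 and p-ERK5. Positive-cell percentage quantified and compared with control.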

Mus musculus [19] = assay: In vivo inhibition of ERK1/2 in BALB/c mouse xenografted with human MKN74 cells assessed as reduction in ERK1/2 phosphorylation at 50 mg/kg, po administered once daily for 16 days measured post-last dose by Western blot analysis; format: functional, organism-based
Outline: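 Two individual tumors excised from xenograft mice were lysed. ERK1/2, p-ERK1/2, ERK5 and p-ERK5 detected by western blot.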

[20] = Cmax in Sprague-Dawley rat at 1 mg/kg, iv by LC-MS analysis; format: ADME, organism-based; set-up: dose 1 mg/kg, route intravenous; details: in vivo
Outline: (§5)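 Rats, two groups of 3; single i.v. dose 1 mg/kg or oral dose 10 mg/kg. Plasma concentration-time profiles used to derive T1/2, Tmax, Cmax, AUC0-t, AUC0-∞ and oral bioavailability. Data from triplicate testing, ± standard deviation.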

[21] = AUC (0 to infinity) in Sprague-Dawley rat at 1 mg/kg, iv by LC-MS analysis; format: ADME, organism-based; set-up: dose 1 mg/kg, route intravenous, time infinity; details: in vivo; outline: as §5
[22] = Cmax in Sprague-Dawley rat at 10 mg/kg, po by LC-MS analysis; format: ADME, organism-based; set-up: dose 10 mg/kg, route oral; details: in vivo; outline: as §5
[23] = AUC (0 to infinity) in Sprague-Dawley rat at 10 mg/kg, po by LC-MS analysis; format: ADME, organism-based; set-up: dose 10 mg/kg, route oral, time infinity; details: in vivo; outline: as §5
[24] = Oral bioavailability in Sprague-Dawley rat at 10 mg/kg by LC-MS analysis; format: ADME, organism-based; details: in vivo
Outline: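 Two groups of rats (3 per group) received a single dose, either 1 mg/kg i.v. or 10 mg/kg p.o. Plasma concentrations were followed to derive Tmax, Cmax, T1/2, AUC and F. Data are from triple testing (± standard deviation).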

inhibition [1]: 89.3%
pIC50 (HL-60 [2]): 5.90
inhibition [3]: Active
inhibition [4]: Active
inhibition [5]: Active
inhibition [6]: Active
Cmax [20]: 1.89 µg/mL
AUC(0-inf) [21]: 1.84 µg·h/mL
Cmax [22]: 1.56 µg/mL
AUC(0-inf) [23]: 5.18 µg·h/mL
bioavailability [24]: 27.6%
Compound: NC(=O)c1c(NC(=O)c2ccccc2Cl)sc2c1CCN(C(=S)Nc1ccccc1Cl)C2
Activity [7]: inactive
Activity [8]: inactive
Activity [9]: inactive
Activity (MKN-74 [10]): Active
Activity (MKN-74 [11]): Active
Activity (MKN-74 [12]): Active
Activity (MKN-74 [13]): inactive
Activity (HL-60 [14]): inactive
Activity (HL-60 [15]): Active
Activity (HeLa): inactive
Activity (HL-60 [16]): Active
Activity (MKN-74 [17]): Active
inhibition (Mus musculus [18]): Active
inhibition (Mus musculus [19]): Active
